In ChEMBL document CHEMBL1130413, “Novel 3'-C/N-substituted 2',3'-beta-D-dideoxynucleosides as potential chemotherapeutic agents. 1. Thymidine derivatives: synthesis, structure, and broad spectrum antiviral properties” (J Med Chem, 1997):
≈ marks a conversion by molar mass, not a printed value.

How the values were obtained:
E6SM [1] = assay: 50% Minimum inhibitory concentration which is required to reduce cytopathogenicity induced by (F) strain of HSV-1 virus on human E6SM cells.; type: functional
In short: (§1)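 Confluent cell monolayers infected with 100 CCID50 virus and left 1 h for adsorption. Residual virus then removed and compound added at serial dilutions (400, 200, 100 ... µg/mL). Value is the concentration giving 50% reduction of CPE.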

MT4 [2] = assay: Cytotoxic concentration which is required to reduce human MT-4 cell viability by 50%.; type: functional
HEL [3] = assay: 50% Minimum inhibitory concentration which is required to reduce cytopathogenicity induced by (KOS) strain of HSV-1 virus on human embryonic HEL cells.; type: functional; in short: as §1
CCRF-CEM [4] = assay: 50% effective concentration of compound which is required to protect human CEM cells against HIV-1 induced giant cell formation.; type: functional, cell-based
In short: (§2)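 CEM cells at 250000–300000 cells/mL infected with HIV-1 (IIIB) or HIV-2 (ROD) at 100 CCID50/mL. Infected cells mixed with serial compound dilutions and incubated 4 days at 37 °C. Syncytium (giant cell) formation then scored. Values averaged over two independent experiments.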

E6SM [5] = assay: 50% Minimum inhibitory concentration which is required to reduce cytopathogenicity induced by (KOS) strain of HSV-1 virus on human E6SM cells.; type: functional; in short: as §1
CEM-TK(-) [6] = assay: 50% effective concentration of compound which is required to protect Thymidine kinase deficient human CEM (CEM/TK-) cells against HIV-2.; type: functional, cell-based
E6SM [7] = assay: 50% Minimum inhibitory concentration which is required to reduce cytopathogenicity induced by (196) strain of HSV-2 virus on human E6SM cells.; type: functional; in short: as §1
CEM-TK(-) [8] = assay: Cytotoxic concentration which is required to reduce CEM/TK- cell viability by 50%.; type: functional; conditions: Homo sapiens
MT4 [9] = assay: 50% effective concentration of compound which is required to protect human MT-4 cells against cytopathogenicity of HIV-1.; type: functional, cell-based
HEL [10] = assay: 50% Minimum inhibitory concentration which is required to reduce cytopathogenicity induced by (G) strain of HSV-2 virus on human embryonic HEL cells.; type: functional; in short: as §1
E6SM [11] = assay: 50% Minimum inhibitory concentration which is required to reduce cytopathogenicity induced by (Mc Intyre) strain of HSV-1 virus on human E6SM cells.; type: functional; in short: as §1
E6SM [12] = assay: 50% Minimum inhibitory concentration which is required to reduce cytopathogenicity induced by TK-(B2006) strain of HSV-1 virus on human E6SM cells.; type: functional; in short: as §1
L1210 = assay: EC50 is the cytotoxic concentration of compound required to reduce L1210 (murine leukemia cells) cell viability by 50%.; type: functional, cell-based; conditions: Mus musculus
In short: (§3)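 Murine L1210 or FM3A-derived cells seeded at 5 × 10^5 cells/mL with varying compound concentrations. Incubated 2 days at 37 °C in humidified CO2. Viable cells counted with a Coulter counter. Value is the concentration reducing viable cell number by 50%.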

CCRF-CEM [13] = assay: 50% effective concentration of compound which is required to protect human CEM cells against HIV-2 induced giant cell formation.; type: functional, cell-based; in short: as §2
HEL [14] = assay: 50% Minimum inhibitory concentration which is required to reduce cytopathogenicity induced by TK-(B2006) strain of HSV-1 virus on human embryonic HEL cells.; type: functional; in short: as §1
[15] = Selectivity index of HIV-1 and HIV-2 with respect to MT-4 cells; type: functional, MT4
In short: (§4)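 Selectivity index calculated as average CC50 divided by average EC50. Each average comes from two independent experiments, using HIV-1 (IIIB) and HIV-2 (ROD) in CEM or MT-4 cells.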

CCRF-CEM [16] = assay: Cytotoxic concentration which is required to reduce human CEM cell viability by 50%.; type: functional
In short: (§5)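 Human CEM or Molt-4 cells seeded at 7.5 × 10^5 cells/mL with varying compound concentrations. Incubated 3 days at 37 °C in humidified CO2. Viable cells counted with a Coulter counter. Value is the concentration reducing viable cell number by 50%.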

[17] = Selectivity index of HIV-1 and HIV-2 with respect to CEM cells; type: functional, CCRF-CEM; in short: as §4
HEL [18] = assay: 50% Minimum inhibitory concentration which is required to reduce cytopathogenicity induced by (Mc Intyre) strain of HSV-1 virus on human embryonic HEL cells.; type: functional; in short: as §1
E6SM [19] = assay: 50% Minimum inhibitory concentration which is required to reduce cytopathogenicity induced by (G) strain of HSV-2 virus on human E6SM cells.; type: functional; in short: as §1
FM3A [20] = assay: EC50 is the cytotoxic concentration of compound required to reduce FM3A/TK- HSV-1TK+ cell viability by 50%.; type: functional, cell-based; conditions: Mus musculus; in short: as §3
MT4 [21] = assay: 50% effective concentration of compound which is required to protect human MT-4 cells against cytopathogenicity of HIV-2.; type: functional, cell-based
MOLT-4 = assay: EC50 is the cytotoxic concentration of compound required to reduce Molt4/C8 (human T-lymphocyte) cell viability by 50%.; type: functional, cell-based; in short: as §5
HEL [22] = assay: 50% Minimum inhibitory concentration which is required to reduce cytopathogenicity induced by (Lyons) strain of HSV-2 virus on human embryonic HEL cells.; type: functional; in short: as §1
FM3A [23] = assay: EC50 is the cytotoxic concentration of compound required to reduce FM3A (murine mammary carcinoma cells) cell viability by 50%.; type: functional, cell-based; conditions: Mus musculus; in short: as §3
E6SM [24] = assay: 50% Minimum inhibitory concentration which is required to reduce cytopathogenicity induced by (Lyons) strain of HSV-2 virus on human E6SM cells.; type: functional; in short: as §1
[25] = Minimum cytotoxic concentration which causes microscopically detectable alteration of normal cell morphology after 2 days of incubation.; type: functional; conditions: 48 h
In short: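 Uninfected E6SM cells exposed to compound for 2 days. Minimum concentration giving a microscopically detectable change in normal cell morphology recorded.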

FM3A [26] = assay: EC50 is the cytotoxic concentration of compound required to reduce FM3A/TK- (Thymidine kinase deficient murine mammary carcinoma cells) cell viability by 50%.; type: functional, cell-based; conditions: Mus musculus; in short: as §3
HepG2 = assay: 50% Effective concentration of compound required for inhibiting intracellular viral replicative intermediate DNA in HBV-transfected 2.2.15 cell line.; type: functional, cell-based; conditions: Homo sapiens
In short: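 2.2.15 cells (HBV-transfected, Hep-G2-derived) in DMEM with 4% FBS and 0.5 mM glutamine; drug exposure 9 days, medium changed every 3 days. Total intracellular DNA extracted and Southern-blotted with a 32P-labelled full-length HBV probe. Replicative intermediate DNA in treated cells compared with untreated 2.2.15 cells; Hep-G2 as negative control.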

HeLa = assay: 50% Minimum inhibitory concentration which is required to reduce cytopathogenicity induced by Vesicular Stomatitis virus (VSV) in Hela cells.; type: functional; conditions: Homo sapiens; in short: as §1
HEL [27] = assay: 50% Minimum inhibitory concentration which is required to reduce cytopathogenicity induced by (OKA) strain of Varicella Zoster virus on human embryonic HEL cells.; type: functional

Compound | MIC (E6SM [1]) | CC50 (MT4 [2]) | EC50 (CCRF-CEM [4]) | MIC (E6SM [5]) | EC50 (CEM-TK(-) [6]) | MIC (E6SM [7]) | CC50 (CEM-TK(-) [8]) | EC50 (MT4 [9]) | MIC (E6SM [11]) | MIC (E6SM [12]) | EC50 (L1210) | EC50 (CCRF-CEM [13]) | Selectivity index [15] | CC50 (CCRF-CEM [16]) | Selectivity index [17] | MIC (E6SM [19]) | EC50 (FM3A [20]) | EC50 (MT4 [21]) | EC50 (MOLT-4) | EC50 (FM3A [23]) | other results
Cc1cn(C2CC([N+](=O)[O-])C(CO)O2)c(=O)[nH]c1=O (stereo not given) | > 200 µg/mL | 93 µg/mL (≈ 343 µM) | > 100 µg/mL | > 200 µg/mL | > 100 µg/mL | > 200 µg/mL | > 200 µg/mL | 1 µg/mL (≈ 3.69 µM) | > 200 µg/mL | > 200 µg/mL | 58 µg/mL (≈ 214 µM) | 100 µg/mL (≈ 369 µM) | 79 | 168 µg/mL (≈ 619 µM) | >1.7 | > 200 µg/mL | > 200 µg/mL | 2.2 µg/mL (≈ 8.11 µM) | 70 µg/mL (≈ 258 µM) | > 200 µg/mL | MIC (HEL [3]): 5 µg/mL (≈ 18.4 µM); MIC (HEL [10]): 20 µg/mL (≈ 73.7 µM); MIC (HEL [14]): > 50 µg/mL; MIC (HEL [18]): 20 µg/mL (≈ 73.7 µM); MIC (HEL [22]): 25 µg/mL (≈ 92.2 µM); MIC (E6SM [24]): > 200 µg/mL; MCC [25]: > 200 µg/mL; EC50 (FM3A [26]): > 200 µg/mL
CO/N=C1/C[C@H](n2cc(C)c(=O)[nH]c2=O)O[C@@H]1CO.CO/N=C1\C[C@H](n2cc(C)c(=O)[nH]c2=O)O[C@@H]1CO | > 200 µg/mL | 182 µg/mL | 26 µg/mL | > 200 µg/mL | > 100 µg/mL | > 200 µg/mL | > 200 µg/mL | 3.3 µg/mL | > 200 µg/mL | > 200 µg/mL | 112 µg/mL | 27 µg/mL | 64 | > 200 µg/mL | 8 | > 200 µg/mL | > 200 µg/mL | 4.6 µg/mL | > 200 µg/mL | > 200 µg/mL | MIC (HEL [3]): 50 µg/mL; MIC (HEL [10]): > 50 µg/mL; MIC (HEL [14]): > 50 µg/mL; MIC (HEL [18]): > 50 µg/mL; MIC (HEL [22]): 35 µg/mL; MIC (E6SM [24]): > 200 µg/mL; MCC [25]: > 200 µg/mL; EC50 (FM3A [26]): > 200 µg/mL
Cc1cn(C2C/C(=N\O)C(CO)O2)c(=O)[nH]c1=O (stereo not given) | 0.5 µg/mL (≈ 1.96 µM) | 1.6 µg/mL (≈ 6.27 µM) | 0.4 µg/mL (≈ 1.57 µM) | 0.4 µg/mL (≈ 1.57 µM) | 20 µg/mL (≈ 78.4 µM) | 11 µg/mL (≈ 43.1 µM) | > 100 µg/mL | 0.025 µg/mL (≈ 0.098 µM) | 1.3 µg/mL (≈ 5.09 µM) | > 200 µg/mL | 1.1 µg/mL (≈ 4.31 µM) | 0.35 µg/mL (≈ 1.37 µM) | 88 | 9.9 µg/mL (≈ 38.8 µM) | 28 | 0.7 µg/mL (≈ 2.74 µM) | > 200 µg/mL | 0.03 µg/mL (≈ 0.118 µM) | 1.2 µg/mL (≈ 4.7 µM) | > 200 µg/mL | EC50 (HepG2): 0.25 µg/mL (≈ 0.98 µM); MIC (HeLa): 135 µg/mL (≈ 529 µM); MIC (HEL [3]): 1.4 µg/mL (≈ 5.49 µM); MIC (HEL [27]): 20 µg/mL (≈ 78.4 µM); MIC (HEL [10]): 0.5 µg/mL (≈ 1.96 µM); MIC (HEL [14]): > 50 µg/mL; MIC (HEL [18]): 0.85 µg/mL (≈ 3.33 µM); MIC (HEL [22]): 0.31 µg/mL (≈ 1.21 µM); MIC (E6SM [24]): 1.4 µg/mL (≈ 5.49 µM); MCC [25]: > 400 µg/mL; EC50 (FM3A [26]): > 200 µg/mL
Cc1cn(C2C/C(=[N+](/[O-])O)C(CO)O2)c(=O)[nH]c1=O (stereo not given) | 9 µg/mL (≈ 33.2 µM) | 91 µg/mL (≈ 336 µM) | 13 µg/mL (≈ 47.9 µM) | 35 µg/mL (≈ 129 µM) | > 100 µg/mL | > 200 µg/mL | > 200 µg/mL | 0.86 µg/mL (≈ 3.17 µM) | 35 µg/mL (≈ 129 µM) | > 200 µg/mL | 25 µg/mL (≈ 92.2 µM) | 10 µg/mL (≈ 36.9 µM) | 102 | 247 µg/mL (≈ 911 µM) | 25 | > 200 µg/mL | > 200 µg/mL | 1.2 µg/mL (≈ 4.42 µM) | 17 µg/mL (≈ 62.7 µM) | > 200 µg/mL | MIC (E6SM [24]): > 200 µg/mL; MCC [25]: > 200 µg/mL; EC50 (FM3A [26]): > 200 µg/mL
